Test results as given in ChEMBL document CHEMBL1124369, “Pyrido[3,4-e]-1,2,4-triazines and related heterocycles as potential antifungal agents” (1989).
Values after ≈ are worked out from the molar mass of the structure shown.

Key:
Trichophyton rubrum [1] = assay: Antifungal activity against Trichophyton rubrum; Range is 64-128; assay type: functional
Diutina rugosa = assay: Antifungal activity against Candida rugosa; assay type: functional
How it was run: (§1)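 Agar dilution MIC. Twofold serial drug dilutions in yeast nitrogen base medium with 1% dextrose, 0.15% asparagine and 1.5% agar. Agar surfaces inoculated using a Steers multiple inocula replicator, then incubated at 35 °C for 24-48 h. MIC was recorded as the lowest concentration inhibiting visible growth. Amphotericin B, miconazole and nystatin served as controls.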

Candida albicans [2] = assay: Antifungal activity against Candida stellatoidea; assay type: functional; how it was run: as §1
Mucor fragilis = assay: Antifungal activity against Mucor fragilis; assay type: functional; how it was run: as §1
Kluyveromyces marxianus [3] = assay: Antifungal activity against Candida pseudotropicalis; assay type: functional; how it was run: as §1
Candida tropicalis [4] = assay: Antifungal activity against Candida tropicalis; assay type: functional; how it was run: as §1
Candida albicans [5] = assay: Antifungal activity against Candida albicans; Range is 32-64; assay type: functional; how it was run: as §1
Aspergillus niger [6] = assay: Antifungal activity against Aspergillus niger; Range is 64-128; assay type: functional; how it was run: as §1
Trichophyton benhamiae [7] = assay: Antifungal activity against Trichophyton mentagrophytes; Range is 32-128; assay type: functional, trychophyton mentagrophytes; how it was run: as §1
Candida tropicalis [8] = assay: Antifungal activity against Candida tropicalis; Range is 32-64; assay type: functional; how it was run: as §1
Trichophyton benhamiae [9] = assay: Antifungal activity against Trichophyton mentagrophytes; assay type: functional, trychophyton mentagrophytes; how it was run: as §1
Candida albicans [10] = assay: Antifungal activity against Candida albicans; Range is 16-64; assay type: functional; how it was run: as §1
Trichophyton rubrum [11] = assay: Antifungal activity against Trichophyton rubrum; Range is 4-16; assay type: functional; how it was run: as §1
Candida parapsilosis = assay: Antifungal activity against Candida parapsilosis; assay type: functional; conditions: Lodderomyces parapsilosis; how it was run: as §1
Aspergillus niger [12] = assay: Antifungal activity against Aspergillus niger; Range is 32-64; assay type: functional; how it was run: as §1
Candida tropicalis [13] = assay: Antifungal activity against Candida tropicalis; Range is 8-16; assay type: functional; how it was run: as §1
Aspergillus niger [14] = assay: Antifungal activity against Aspergillus niger; Range is 16-32; assay type: functional; how it was run: as §1
Trichophyton rubrum [15] = assay: Antifungal activity against Trichophyton rubrum; Range is 1-2; assay type: functional; how it was run: as §1
Candida albicans [16] = assay: Antifungal activity against Candida albicans; Range is 8-16; assay type: functional; how it was run: as §1
Trichophyton benhamiae [17] = assay: Antifungal activity against Trichophyton mentagrophytes; Range is 2-4; assay type: functional, trychophyton mentagrophytes; how it was run: as §1
Candida tropicalis [18] = assay: Antifungal activity against Candida tropicalis; Range is 4-16; assay type: functional; how it was run: as §1
Candida albicans [19] = assay: Antifungal activity against Candida albicans; assay type: functional; how it was run: as §1
Kluyveromyces marxianus [20] = assay: Antifungal activity against Candida pseudotropicalis; Range is 8-16; assay type: functional; how it was run: as §1
Trichophyton benhamiae [21] = assay: Antifungal activity against Trichophyton mentagrophytes; Range is 8-16; assay type: functional, trychophyton mentagrophytes; how it was run: as §1
Trichophyton rubrum [22] = assay: Antifungal activity against Trichophyton rubrum; Range is 8-16; assay type: functional
Candida tropicalis [23] = assay: Antifungal activity against Candida tropicalis; Range is 16-32; assay type: functional; how it was run: as §1
Trichophyton benhamiae [24] = assay: Antifungal activity against Trichophyton mentagrophytes; Range is 32-64; assay type: functional, trychophyton mentagrophytes; how it was run: as §1
Trichophyton rubrum [25] = assay: Antifungal activity against Trichophyton rubrum; Range is 32-64; assay type: functional; how it was run: as §1
Kluyveromyces marxianus [26] = assay: Antifungal activity against Candida pseudotropicalis; Range is 64-128; assay type: functional; how it was run: as §1
Aspergillus niger [27] = assay: Antifungal activity against Aspergillus niger; assay type: functional; how it was run: as §1
Trichophyton rubrum [28] = assay: Antifungal activity against Trichophyton rubrum; Range is 16-32; assay type: functional; how it was run: as §1
Aspergillus niger [29] = assay: Antifungal activity against Aspergillus niger; Range is 32-128; assay type: functional; how it was run: as §1
Trichophyton benhamiae [30] = assay: Antifungal activity against Trichophyton mentagrophytes; Range is 8-32; assay type: functional, trychophyton mentagrophytes; how it was run: as §1
Kluyveromyces marxianus [31] = assay: Antifungal activity against Candida pseudotropicalis; Range is 0.25-4; assay type: functional; how it was run: as §1
Trichophyton rubrum [32] = assay: Antifungal activity against Trichophyton rubrum; assay type: functional; how it was run: as §1
Trichophyton benhamiae [33] = assay: Antifungal activity against Trichophyton mentagrophytes; Range is 4-8; assay type: functional, trychophyton mentagrophytes; how it was run: as §1
Kluyveromyces marxianus [34] = assay: Antifungal activity against Candida pseudotropicalis; Range is 4-8; assay type: functional; how it was run: as §1
Candida tropicalis [35] = assay: Antifungal activity against Candida tropicalis; Range is 8-32; assay type: functional; how it was run: as §1
Trichophyton rubrum [36] = assay: Antifungal activity against Trichophyton rubrum; Range is 2-4; assay type: functional; how it was run: as §1
Candida albicans [37] = assay: Antifungal activity against Candida albicans; Range is 16-32; assay type: functional; how it was run: as §1

SMILES	MIC (Diutina rugosa) [µg/mL]	MIC (Candida albicans [2]) [µg/mL]	MIC (Mucor fragilis) [µg/mL]	MIC (Kluyveromyces marxianus [3]) [µg/mL]	MIC (Trichophyton benhamiae [9]) [µg/mL]	MIC (Candida parapsilosis) [µg/mL]	MIC (Candida albicans [19]) [µg/mL]	MIC (Aspergillus niger [27]) [µg/mL]	also measured
Cc1cc2nnc(-c3ccncc3)nc2c(C)n1	32 (≈ 135 µM)	32 (≈ 135 µM)	> 128	32 (≈ 135 µM)					MIC (Trichophyton rubrum [1]): 64 µg/mL (≈ 270 µM); MIC (Candida tropicalis [4]): 128 µg/mL (≈ 539 µM); MIC (Candida albicans [5]): 32 µg/mL (≈ 135 µM); MIC (Aspergillus niger [6]): 64 µg/mL (≈ 270 µM); MIC (Trichophyton benhamiae [7]): 32 µg/mL (≈ 135 µM)
Cc1nnc2c(N)c(C)nc(C)c2n1						128 (≈ 676 µM)	128 (≈ 676 µM)	128 (≈ 676 µM)	MIC (Trichophyton benhamiae [24]): 32 µg/mL (≈ 169 µM); MIC (Trichophyton rubrum [25]): 32 µg/mL (≈ 169 µM); MIC (Candida tropicalis [4]): 128 µg/mL (≈ 676 µM); MIC (Kluyveromyces marxianus [26]): 64 µg/mL (≈ 338 µM)
Cc1cc2nnc(C)nc2c(C)n1	64 (≈ 367 µM)	64 (≈ 367 µM)	16 (≈ 91.8 µM)				8 (≈ 45.9 µM)		MIC (Trichophyton rubrum [28]): 16 µg/mL (≈ 91.8 µM); MIC (Kluyveromyces marxianus [20]): 8 µg/mL (≈ 45.9 µM); MIC (Aspergillus niger [29]): 32 µg/mL (≈ 184 µM); MIC (Trichophyton benhamiae [30]): 8 µg/mL (≈ 45.9 µM); MIC (Candida tropicalis [4]): 32 µg/mL (≈ 184 µM)
N#Cc1ccc(-c2nnc3ccncc3n2)cc1	> 128	128 (≈ 549 µM)	128 (≈ 549 µM)			64 (≈ 274 µM)	64 (≈ 274 µM)	128 (≈ 549 µM)	MIC (Trichophyton benhamiae [33]): 4 µg/mL (≈ 17.2 µM); MIC (Kluyveromyces marxianus [34]): 4 µg/mL (≈ 17.2 µM); MIC (Candida tropicalis [35]): 8 µg/mL (≈ 34.3 µM); MIC (Trichophyton rubrum [36]): 2 µg/mL (≈ 8.58 µM)
Cc1nccc2nncnc12				8 (≈ 54.7 µM)		64 (≈ 438 µM)		32 (≈ 219 µM)	MIC (Candida albicans [37]): 16 µg/mL (≈ 109 µM); MIC (Trichophyton benhamiae [30]): 8 µg/mL (≈ 54.7 µM); MIC (Candida tropicalis [23]): 16 µg/mL (≈ 109 µM); MIC (Trichophyton rubrum [32]): 4 µg/mL (≈ 27.4 µM)

The next lines start with results.

MIC (Diutina rugosa) [µg/mL]	MIC (Candida albicans [2]) [µg/mL]	MIC (Mucor fragilis) [µg/mL]	MIC (Kluyveromyces marxianus [3]) [µg/mL]	MIC (Trichophyton benhamiae [9]) [µg/mL]	MIC (Candida parapsilosis) [µg/mL]	MIC (Candida albicans [19]) [µg/mL]	MIC (Aspergillus niger [27]) [µg/mL]	SMILES	also measured
32 (≈ 149 µM)	32 (≈ 149 µM)	64 (≈ 299 µM)	32 (≈ 149 µM)	16 (≈ 74.7 µM)	64 (≈ 299 µM)			c1cc2nnc(C3CCCCC3)nc2cn1	MIC (Candida tropicalis [8]): 32 µg/mL (≈ 149 µM); MIC (Candida albicans [10]): 16 µg/mL (≈ 74.7 µM); MIC (Trichophyton rubrum [11]): 4 µg/mL (≈ 18.7 µM); MIC (Aspergillus niger [12]): 32 µg/mL (≈ 149 µM)
8 (≈ 60.5 µM)	8 (≈ 60.5 µM)	8 (≈ 60.5 µM)	4 (≈ 30.3 µM)		16 (≈ 121 µM)			c1cc2nncnc2cn1	MIC (Candida tropicalis [13]): 8 µg/mL (≈ 60.5 µM); MIC (Aspergillus niger [14]): 16 µg/mL (≈ 121 µM); MIC (Trichophyton rubrum [15]): 1 µg/mL (≈ 7.57 µM); MIC (Candida albicans [16]): 8 µg/mL (≈ 60.5 µM); MIC (Trichophyton benhamiae [17]): 2 µg/mL (≈ 15.1 µM)
			8 (≈ 32.8 µM)	4 (≈ 16.4 µM)	16 (≈ 65.5 µM)	16 (≈ 65.5 µM)		Fc1ccc(-c2nnc3ccncc3n2)cc1F	MIC (Candida tropicalis [18]): 4 µg/mL (≈ 16.4 µM); MIC (Trichophyton rubrum [15]): 1 µg/mL (≈ 4.09 µM); MIC (Aspergillus niger [12]): 32 µg/mL (≈ 131 µM)
16 (≈ 76.5 µM)	32 (≈ 153 µM)	> 128	4 (≈ 19.1 µM)	4 (≈ 19.1 µM)	16 (≈ 76.5 µM)			c1cncc(-c2nnc3ccncc3n2)c1	MIC (Candida tropicalis [18]): 4 µg/mL (≈ 19.1 µM); MIC (Aspergillus niger [14]): 16 µg/mL (≈ 76.5 µM); MIC (Trichophyton rubrum [15]): 1 µg/mL (≈ 4.78 µM); MIC (Candida albicans [16]): 8 µg/mL (≈ 38.2 µM)
					32 (≈ 143 µM)	16 (≈ 71.7 µM)		Cc1nccc2nnc(-c3ccncc3)nc12	MIC (Kluyveromyces marxianus [20]): 8 µg/mL (≈ 35.8 µM); MIC (Trichophyton benhamiae [21]): 8 µg/mL (≈ 35.8 µM); MIC (Trichophyton rubrum [22]): 8 µg/mL (≈ 35.8 µM); MIC (Candida tropicalis [23]): 16 µg/mL (≈ 71.7 µM); MIC (Aspergillus niger [12]): 32 µg/mL (≈ 143 µM)
8 (≈ 19.2 µM)	8 (≈ 19.2 µM)	8 (≈ 19.2 µM)		2 (≈ 4.81 µM)	16 (≈ 38.4 µM)		8 (≈ 19.2 µM)	Clc1ccc(COC(Cn2ccnc2)c2ccc(Cl)cc2Cl)c(Cl)c1 (stereo unspecified) [MICONAZOLE]	MIC (Candida tropicalis [13]): 8 µg/mL (≈ 19.2 µM); MIC (Candida albicans [16]): 8 µg/mL (≈ 19.2 µM); MIC (Kluyveromyces marxianus [31]): 0.25 µg/mL (≈ 0.601 µM); MIC (Trichophyton rubrum [32]): 1 µg/mL (≈ 2.4 µM)
